{"source": "ChEMBL document CHEMBL5029154", "about": "“Design, Synthesis, and Biological Evaluation of Organic Nitrite (NO2-) Donors as Potential Anticerebral Ischemia Agents” (J Med Chem, 2021)", "key": {"Cortical neurone [1]": {"system": "Cortical neurone", "assay": "Induction of Nrf2 protein level in OGD/R-induced rat primary cortical neuron pretreated at 1.8 uM for 24 hrs followed by subjected to OGD for 2 hrs measured after 24 hrs under normoxic condition by Western blot analysis", "format": "functional, tissue-based", "how_it_was_run": "(§1)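 Primary rat cortical neurons were pretreated with 1.8 μM compound for 24 h, given 2 h OGD, then 24 h normoxic culture. Nrf2, HO-1 and NQO1 mRNA were measured by RT-qPCR. Cytoplasmic and nuclear protein (30 μg/lane) were blotted for Nrf2, with lamin A and β-actin as references, and quantified by densitometry as the nuclear:cytoplasmic ratio. Three independent experiments, mean ± SD.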"}, "HUVEC": {"system": "HUVEC", "assay": "Angiogenesis activity in HUVEC cells assessed as increase in tube formation at 1.8 uM measured after 8 hrs by inverted microscopy", "format": "functional, cell-based", "conditions": "Homo sapiens", "how_it_was_run": "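Early-passage HUVECs (passages 2–6), grown in DMEM with 10% FBS, glutamine, pyruvate and antibiotics, were seeded at 8 × 10⁴ cells/well on Matrigel. They were exposed to vehicle or compound for 8 h at 37 °C, 5% CO₂. Tubes were counted under an inverted microscope.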"}, "[2]": {"assay": "Neuroprotective activity against in OGD/R-induced rat cortical neuron apoptosis assessed as late apoptotic cells pretreated at 1.8 uM for 24 hrs followed by subjected to OGD for 2 hrs measured after 24 hrs under normoxic condition by PI/FITC-H staining based flow cytometry (reference value: 6.31%)", "format": "functional, Cortical neurone"}, "Cortical neurone [3]": {"system": "Cortical neurone", "assay": "Induction of HO-1 mRNA transcript level in OGD/R-induced rat primary cortical neuron pretreated at 1.8 uM for 24 hrs followed by subjected to OGD for 2 hrs measured after 24 hrs under normoxic condition by RT-qPCR analysis", "format": "functional, tissue-based", "how_it_was_run": "as §1"}, "[4]": {"assay": "Neuroprotective activity against in OGD/R-induced rat primary cortical neuron apoptosis assessed as viable cells pretreated at 1.8 uM for 24 hrs followed by subjected to OGD for 2 hrs measured after 24 hrs under normoxic condition by PI/FITC-H staining based flow cytometry (reference value: 31.55%)", "format": "functional", "conditions": "Cortical neurone, read-out: Activity", "how_it_was_run": "(§2)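 Cortical neurons were isolated from SD rat cortex by enzymatic digestion, plated on poly-lysine in 10% FBS DMEM, and pretreated 24 h at 1.8 μM in basal medium with 2% B27. OGD was run in glucose/FBS-free DMEM under 1% O₂, followed by 24 h reoxygenation in 10% FBS DMEM. Viability was read by MTT; apoptosis was also assessed. Three independent experiments.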"}, "[5]": {"assay": "Neuroprotective activity against in OGD/R-induced rat cortical neuron apoptosis assessed as necrotic cells pretreated at 1.8 uM for 24 hrs followed by subjected to OGD for 2 hrs measured after 24 hrs under normoxic condition by PI/FITC-H staining based flow cytometry (reference value: 3.68%)", "format": "functional, Cortical neurone"}, "[6]": {"assay": "Neuroprotective activity against in OGD/R-induced rat cortical neuron apoptosis assessed as early apoptotic cells pretreated at 1.8 uM for 24 hrs followed by subjected to OGD for 2 hrs measured after 24 hrs under normoxic condition by PI/FITC-H staining based flow cytometry (reference value: 58.46%)", "format": "functional, Cortical neurone"}, "Cortical neurone [7]": {"system": "Cortical neurone", "assay": "Induction of NQO1 mRNA transcript level in OGD/R-induced rat primary cortical neuron pretreated at 1.8 uM for 24 hrs followed by subjected to OGD for 2 hrs measured after 24 hrs under normoxic condition by RT-qPCR analysis", "format": "functional, tissue-based", "how_it_was_run": "as §1"}, "Cortical neurone [8]": {"system": "Cortical neurone", "assay": "Effect on Nrf2 mRNA transcript level in OGD/R-induced rat primary cortical neuron pretreated at 1.8 uM for 24 hrs followed by subjected to OGD for 2 hrs measured after 24 hrs under normoxic condition by RT-qPCR analysis", "format": "functional, tissue-based", "how_it_was_run": "as §1"}, "[9]": {"assay": "Drug metabolism assessed as nitric oxide release in presence of bovine plasma at 200 uM measured after 1 hr by Griess reagent based assay", "format": "ADME, cell-free, Bos taurus", "conditions": "cattle"}, "Cortical neurone [10]": {"system": "Cortical neurone", "assay": "Neuroprotective activity against in OGD/R-induced Sprague-Dawley rat cortical neuron injury assessed as cell viability pretreated at 1.8 uM for 24 hrs followed by subjected to OGD for 2 hrs measured after 24 hrs under normoxic condition", "format": "functional, tissue-based", "how_it_was_run": "as §2"}, "Cortical neurone [11]": {"system": "Cortical neurone", "assay": "Neuroprotective activity against in OGD/R-induced rat cortical neuron cytotoxicity assessed as decrease in cell viability pretreated at 1.8 uM for 24 hrs followed by subjected to OGD for 2 hrs measured after 24 hrs under normoxic condition by MTT assay", "format": "functional, tissue-based", "how_it_was_run": "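Primary rat cortical neurons from enzymatically digested cortex, plated on poly-lysine in DMEM/10% FBS for 4 h. Pretreated 24 h in neuron basal medium with 2% B27, then glucose/FBS-free DMEM at 1% O2. Returned to 10% FBS DMEM under normoxia for 24 h. Viability by MTT; three independent experiments, mean SD.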"}}, "note": "Calls of active or inactive are those of the source. No cut-off for these calls is given here.", "data": [{"smiles": "C/C(=C\\c1ccccc1)C(=O)c1ccccc1", "values": [{"measurement": "Activity", "setting": "Cortical neurone [1]", "value": "Active"}, {"measurement": "Activity", "setting": "HUVEC", "value": "inactive"}]}, {"smiles": "CC(C)(C)c1cc(O)ccc1O", "note": "[E319]", "values": [{"measurement": "Activity", "setting": "[2]", "value": 1.4, "unit": "%"}, {"measurement": "Activity", "setting": "Cortical neurone [3]", "value": "Active"}, {"measurement": "viability at 1.8 µM", "setting": "[4]", "value": 84, "unit": "%"}, {"measurement": "Activity", "setting": "[5]", "value": 0.84, "unit": "%"}, {"measurement": "Activity", "setting": "[6]", "value": 13.91, "unit": "%"}, {"measurement": "Activity", "setting": "Cortical neurone [7]", "value": "Active"}, {"measurement": "Activity", "setting": "Cortical neurone [8]", "value": "inactive"}, {"measurement": "Activity", "setting": "Cortical neurone [1]", "value": "Active"}]}, {"smiles": "O=C1CCCC=C1C[N+](=O)[O-]", "values": [{"measurement": "Drug metabolism", "setting": "[9]", "value": "Metabolite_Detected"}]}, {"smiles": "N#C/C(=C\\c1ccccc1)C[N+](=O)[O-]", "values": [{"measurement": "Activity", "setting": "Cortical neurone [10]", "value": "Active"}, {"measurement": "Drug metabolism", "setting": "[9]", "value": "Metabolite_Detected"}]}, {"smiles": "COC(=O)/C(=C/c1ccccc1)C[N+](=O)[O-]", "values": [{"measurement": "Activity", "setting": "Cortical neurone [10]", "value": "Active"}, {"measurement": "Drug metabolism", "setting": "[9]", "value": "Metabolite_Detected"}]}, {"smiles": "O=N[O-].[Na+]", "note": "[SODIUM NITRITE]", "values": [{"measurement": "Activity", "setting": "[2]", "value": 2.47, "unit": "%"}, {"measurement": "Activity", "setting": "Cortical neurone [11]", "value": "inactive"}, {"measurement": "viability at 1.8 µM", "setting": "[4]", "value": 46.9, "unit": "%"}, {"measurement": "Activity", "setting": "[5]", "value": 0.51, "unit": "%"}, {"measurement": "Activity", "setting": "[6]", "value": 50.12, "unit": "%"}, {"measurement": "Activity", "setting": "Cortical neurone [8]", "value": "inactive"}, {"measurement": "Activity", "setting": "Cortical neurone [1]", "value": "inactive"}]}, {"smiles": "O=[N+]([O-])C/C(=C\\c1ccccc1)[N+](=O)[O-]", "values": [{"measurement": "Activity", "setting": "Cortical neurone [10]", "value": "Active"}, {"measurement": "Drug metabolism", "setting": "[9]", "value": "Metabolite_Detected"}]}]}
